Laboratory results: ChEMBL document CHEMBL1143122, “Novel analogs of D-e-MAPP and B13. Part 1: synthesis and evaluation as potential anticancer agents” (Bioorg Med Chem, 2008)

Tests used:
Malme-3M = test: Antiproliferative activity against human MALME3M cells after 48 hrs; format: functional
Summary of the method: (§1)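 NCI 60-cell screen. Cells were grown in RPMI 1640 with 5% FBS and 2 mM L-glutamine, then plated at 5,000–40,000 cells/well according to doubling time and preincubated for 24 h at 37 °C in 5% CO2. Compounds were dissolved in DMSO at 400× the top final concentration and tested at five 10-fold dilutions from 10−4 to 10−8 M for 48 h. Growth was read spectrophotometrically; GI50 is 50% net protein reduction.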

M14 = test: Antiproliferative activity against human M14 cells after 48 hrs; format: functional; details: M14, 48 h; summary of the method: as §1
SK-MEL-5 = test: Antiproliferative activity against human SKMEL5 cells after 48 hrs; format: functional; details: SK-MEL-5, 48 h; summary of the method: as §1
IGROV-1 = test: Antiproliferative activity against human IGROV1 cells after 48 hrs; format: functional; details: IGROV-1, 48 h; summary of the method: as §1
OVCAR-3 = test: Antiproliferative activity against human OVCAR-3 cells after 48 hrs; format: functional; details: OVCAR-3, 48 h; summary of the method: as §1
OVCAR-4 = test: Antiproliferative activity against human OVCAR4 cells after 48 hrs; format: functional; details: OVCAR-4, 48 h; summary of the method: as §1
786-0 = test: Antiproliferative activity against human 786-0 cells after 48 hrs; format: functional; details: 786-0, 48 h; summary of the method: as §1
A498 = test: Antiproliferative activity against human A498 cells after 48 hrs; format: functional; details: A498, 48 h; summary of the method: as §1
ACHN = test: Antiproliferative activity against human ACHN cells after 48 hrs; format: functional; summary of the method: as §1
RXF 393 = test: Antiproliferative activity against human RXF393 cells after 48 hrs; format: functional; details: RXF 393, 48 h; summary of the method: as §1
SN12C = test: Antiproliferative activity against human SN12C cells after 48 hrs; format: functional; summary of the method: as §1
TK-10 = test: Antiproliferative activity against human TK10 cells after 48 hrs; format: functional; details: TK-10, 48 h
Summary of the method: (§2)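 NCI 60-cell-line screen. Lines grown in RPMI 1640 with 5% fetal bovine serum and 2 mM L-glutamine, plated at 5,000–40,000 cells/well according to doubling time, left 24 h at 37 °C in 5% CO2. Drug stocks in DMSO at 400-fold the top final concentration. Five 10-fold dilutions, 10−4 to 10−8 M, incubated 48 h. Growth read spectrophotometrically as net protein; GI50 taken as 50% reduction.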

[1] = Antiproliferative activity against human NCI-ADR-RES cells after 48 hrs; format: functional; summary of the method: as §1
Hs-578T = test: Antiproliferative activity against human HS578T cells after 48 hrs; format: functional; summary of the method: as §1
NCI-H226 = test: Antiproliferative activity against human NCI-H226 cells after 48 hrs; format: functional; details: NCI-H226, 48 h; summary of the method: as §1
NCI-H23 = test: Antiproliferative activity against human NCI-H23 cells after 48 hrs; format: functional; details: NCI-H23, 48 h; summary of the method: as §1
NCI-H522 = test: Antiproliferative activity against human NCI-H522 cells after 48 hrs; format: functional; details: NCI-H522, 48 h; summary of the method: as §1
COLO 205 = test: Antiproliferative activity against human COLO205 cells after 48 hrs; format: functional; details: COLO 205, 48 h; summary of the method: as §1
HCC 2998 = test: Antiproliferative activity against human HCC2998 cells after 48 hrs; format: functional; details: HCC 2998, 48 h; summary of the method: as §1
HCT-116 = test: Antiproliferative activity against human HCT116 cells after 48 hrs; format: functional; details: HCT-116, 48 h; summary of the method: as §1
HT-29 = test: Antiproliferative activity against human HT29 cells after 48 hrs; format: functional; details: HT-29, 48 h; summary of the method: as §1
KM12 = test: Antiproliferative activity against human KM12 cells after 48 hrs; format: functional; details: Homo sapiens, KM12, 48 h; summary of the method: as §1
SW-620 = test: Antiproliferative activity against human SW620 cells after 48 hrs; format: functional; details: SW-620, 48 h; summary of the method: as §2
SF-295 = test: Antiproliferative activity against human SF295 cells after 48 hrs; format: functional; details: SF-295, 48 h; summary of the method: as §1
SF-539 = test: Antiproliferative activity against human SF539 cells after 48 hrs; format: functional; details: SF-539, 48 h; summary of the method: as §1
SNB-19 = test: Antiproliferative activity against human SNB19 cells after 48 hrs; format: functional; details: SNB-19, 48 h; summary of the method: as §1
[2] = Antiproliferative activity against human HL60(TB) cells after 48 hrs; format: functional, HL-60(TB); details: HL-60, 48 h
Summary of the method: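 NCI 60-line panel screen: cells grown in RPMI 1640 with 5% fetal bovine serum and 2 mM L-glutamine, plated at 5,000–40,000 cells/well by doubling time, and preincubated 24 h at 37 °C in 5% CO2. Drugs were solubilised in DMSO at 400-fold the final maximum and tested at five 10-fold dilutions from 10−4 to 10−8 M for 48 h. Net protein was read spectrophotometrically, and the concentration giving 50% reduction was reported as log10 GI50.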

A549 = test: Antiproliferative activity against human A549 cells after 48 hrs; format: functional; details: A549, 48 h; summary of the method: as §1
[3] = read-out: Log LC50 (the source's name) (converted)

C[C@H](NC(=O)CCCCCCCCCCCCCCC[n+]1ccccc1)[C@H](O)c1ccccc1.[Br-]
GI50 (Malme-3M): 2.45 µM
LC50 (Malme-3M): 20 µM
TGI (Malme-3M; read-out: Log TGI (converted)): 5.89 µM
GI50 (M14): 6.31 µM
LC50 (M14): 46.8 µM
TGI (M14; read-out: Log TGI (converted)): 19.5 µM
GI50 (SK-MEL-5): 1.62 µM
CC50 (SK-MEL-5; [3]): 9.55 µM
TGI (SK-MEL-5; read-out: Log TGI (converted)): 3.89 µM
GI50 (IGROV-1): 3.16 µM
LC50 (IGROV-1): 57.5 µM
TGI (IGROV-1; read-out: Log TGI (converted)): 15.8 µM
GI50 (OVCAR-3): 1.32 µM
LC50 (OVCAR-3): 26.3 µM
TGI (OVCAR-3; read-out: Log TGI (converted)): 6.46 µM
GI50 (OVCAR-4): 1.66 µM
LC50 (OVCAR-4): 42.7 µM
TGI (OVCAR-4; read-out: Log TGI (converted)): 12.3 µM
GI50 (786-0): 10.2 µM
CC50 (786-0; [3]): 49 µM
TGI (786-0; read-out: Log TGI (converted)): 22.4 µM
GI50 (A498): 17.8 µM
CC50 (A498; [3]): 57.5 µM
TGI (A498; read-out: Log TGI (converted)): 32.4 µM
GI50 (ACHN): 21.9 µM
CC50 (ACHN; [3]): 91.2 µM
TGI (ACHN; read-out: Log TGI (converted)): 44.7 µM
GI50 (RXF 393): 12 µM
CC50 (RXF 393; [3]): 74.1 µM
TGI (RXF 393; read-out: Log TGI (converted)): 29.5 µM
GI50 (SN12C): 3.47 µM
LC50 (50% net cell kill) (SN12C): 47.9 µM
TGI (SN12C; read-out: Log TGI (converted)): 14.8 µM
GI50 (TK-10): 14.5 µM
CC50 (TK-10; [3]): 56.2 µM
TGI (TK-10; read-out: Log TGI (converted)): 28.2 µM
GI50 [1]: > 100 µM
LC50 [1]: > 100 µM
TGI ([1]; read-out: Log TGI (converted)): > 100 µM
GI50 (Hs-578T): 3.24 µM
LC50 (Hs-578T): > 100 µM
TGI (Hs-578T; read-out: Log TGI (converted)): 13.5 µM
GI50 (NCI-H226): 6.46 µM
CC50 (NCI-H226; [3]): 89.1 µM
TGI (NCI-H226; read-out: Log TGI (converted)): 26.9 µM
GI50 (NCI-H23): 2.95 µM
CC50 (NCI-H23; [3]): 49 µM
TGI (NCI-H23; read-out: Log TGI (converted)): 15.5 µM
GI50 (NCI-H522): 2.04 µM
CC50 (NCI-H522; [3]): 50.1 µM
TGI (NCI-H522; read-out: Log TGI (converted)): 13.2 µM
GI50 (COLO 205): 1.05 µM
CC50 (COLO 205; [3]): 31.6 µM
TGI (COLO 205; read-out: Log TGI (converted)): 4.9 µM
GI50 (HCC 2998): 1.55 µM
CC50 (HCC 2998; [3]): 30.9 µM
TGI (HCC 2998; read-out: Log TGI (converted)): 7.41 µM
GI50 (HCT-116): 3.47 µM
LC50 (HCT-116): 38.9 µM
TGI (HCT-116; read-out: Log TGI (converted)): 14.8 µM
GI50 (HT-29): 1.32 µM
LC50 (HT-29): 34.7 µM
TGI (HT-29; read-out: Log TGI (converted)): 11.7 µM
GI50 (KM12): 2.75 µM
CC50 (KM12; [3]): 36.3 µM
TGI (KM12; read-out: Log TGI (converted)): 11.5 µM
GI50 (SW-620): 6.92 µM
LC50 (concentration killing 50% of cells) (SW-620): 45.7 µM
TGI (SW-620; read-out: Log TGI (converted)): 20 µM
GI50 (SF-295): 14.5 µM
LC50 (SF-295): 53.7 µM
TGI (SF-295; read-out: Log TGI (converted)): 27.5 µM
GI50 (SF-539): 3.39 µM
LC50 (SF-539): 39.8 µM
TGI (SF-539; read-out: Log TGI (converted)): 14.1 µM
GI50 (SNB-19): 3.09 µM
CC50 (SNB-19; [3]): 38 µM
TGI (SNB-19; read-out: Log TGI (converted)): 13.2 µM
GI50 [2]: 1.48 µM
LC50 [2]: 31.6 µM
TGI ([2]; read-out: Log TGI (converted)): 4.37 µM
GI50 (A549): 5.13 µM
CC50 (A549; [3]): 67.6 µM
TGI (A549; read-out: Log TGI (converted)): 21.9 µM
